According to ChEMBL document CHEMBL4513216, “Probing the Open Global Health Chemical Diversity Library for Multistage-Active Starting Points for Next-Generation Antimalarials” (ACS Infect Dis, 2020):

Experiment: Toxicity liver stage against HepG2, at 10uM
Type: cell-based
Set-up: test concentration 10 uM, cell line HepG2-A16-CD81EGFP
Settings: human, HepG2-A16-CD81EGFP cells; read-out: INHIBITION
In short: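 Uninfected HepG2-A16-CD81EGFP cells, 3 × 10^3 per well, 1536-well, plated on prespotted compound at 10 μM final, parasite-free screening media added to match infected plates; puromycin 10 μM positive, DMSO 0.5% negative; run in parallel with 48 h PbLuc assay at 37 °C, 5% CO2; viability by CellTiter-Glo luminescence, normalized to controls.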

## Cc1nc(NC(=O)c2c(-n3cnnn3)sc(C)c2C)sc1C
  cytotoxicity at 10 µM: 2.13%

## CC(C)Cn1ccc2c(NC(=O)c3n[nH]c4c3CCC4)cccc21
  cytotoxicity at 10 µM: 7.33%

## Cc1cc(NC(=O)C(C)C)n(-c2nc(C)c(C)c(=O)[nH]2)n1
  cytotoxicity at 10 µM: 43.1%

## CCc1c(C)nc(-n2nc(C3CC3)cc2NC(C)=O)[nH]c1=O
  cytotoxicity at 10 µM: 30.3%

## O=C1[C@H]2CN(C3CCOCC3)C[C@H]2CN1Cc1cccnc1
  cytotoxicity at 10 µM: -127%

## O=C(c1cnccn1)N1C[C@@H]2[C@@H](C1)OCC(=O)N2CC1CCCC1
  cytotoxicity at 10 µM: 1.58%

## CN1CCCC1c1cccc(Cc2ccc(F)cc2)n1 (stereo unspecified)
  cytotoxicity at 10 µM: 4.3%

## CCCOc1cccc(OCc2ccon2)c1
  cytotoxicity at 10 µM: -4.9%

## COc1cccc(C(CO)NC(=O)NC(C)C)c1 (stereo unspecified)
  cytotoxicity at 10 µM: 10.5%

## CC(C)(C)C(=O)NCC(=O)NCC1CCCS1 (stereo unspecified)
  cytotoxicity at 10 µM: 3.46%

## Cc1noc(C)c1CN(C)Cc1csc(-c2ccc(C(C)C)cc2)n1
  cytotoxicity at 10 µM: 54.8%

## CCCn1nc2c(cc1=O)CN(c1ncnc3sccc13)CC2
  cytotoxicity at 10 µM: 49.4%

## COc1ccc(CN(Cc2cc(C)no2)C2CC2)cc1
  cytotoxicity at 10 µM: -3.71%

## COCCCSc1ccc(NCc2scnc2C)cc1
  cytotoxicity at 10 µM: 55.3%

## CCc1nc(C)c(C(=O)NCCNc2ncnc3sccc23)s1
  cytotoxicity at 10 µM: 41.1%

## OC(CN1CCN(CC2CCCCC2)CC1)c1ccccc1 (stereo unspecified)
  cytotoxicity at 10 µM: 1.53%

## Cc1cc(NC(=O)C2CN(Cc3ccccc3)CCO2)ccn1 (stereo unspecified)
  cytotoxicity at 10 µM: 54.9%

## COC(=O)C(C)(C)NC(=O)c1cnc(Cc2ccc(F)cc2)s1
  cytotoxicity at 10 µM: -0.538%

## Cc1nnc(NCC2(c3ccccc3)CCC2)c(C#N)c1C
  cytotoxicity at 10 µM: 19.9%

## CC(C)(C)n1ncc2c1CCCC2NCc1ccc2c(c1)OCCO2 (stereo unspecified)
  cytotoxicity at 10 µM: 1.7%

## CCc1nc(CN2CCCN(c3ncnc4sccc34)CC2)no1
  cytotoxicity at 10 µM: 59.9%

## Cc1ccc(SC2CCCC2)c(C(=O)NCCO)c1
  cytotoxicity at 10 µM: -45.3%

## c1ccc2c(NCC3(N4CCOCC4)CCSC3)ncnc2c1 (stereo unspecified)
  cytotoxicity at 10 µM: 57%

## COc1cc(N2CCC3(CCN(Cc4cccnc4)C3=O)C2)ncn1 (stereo unspecified)
  cytotoxicity at 10 µM: -107%

## O=S(=O)(c1ccccc1)N1CCC2(CCCN2Cc2ccc(Cl)cc2)C1 (stereo unspecified)
  cytotoxicity at 10 µM: -66.3%

## O=C(O)C1CC2(CCN(c3nccc4ccccc34)CC2)CN1 (stereo unspecified)
  cytotoxicity at 10 µM: -2.65%

## c1ccc(OCCNc2ncnc3sc4c(c23)CCNC4)cc1
  cytotoxicity at 10 µM: 45.4%

## Cc1ccc(-c2cc(CNc3ncnc4c3CCNCC4)no2)cc1
  cytotoxicity at 10 µM: 13%

## CC(C)c1nccn1Cc1cc(C(=O)NCC(F)(F)F)n[nH]1
  cytotoxicity at 10 µM: 3.73%

## COc1ccc(-c2cc(CNc3ncnc4c3CCNCC4)no2)cc1
  cytotoxicity at 10 µM: 13.1%

## CC(C)(CO)Nc1ccc(-c2nc(-c3ccccc3F)no2)cn1
  cytotoxicity at 10 µM: 9.62%

## COc1ccc(C(=O)C2CCCN(c3cc(OC)ncn3)C2)c(C)c1 (stereo unspecified)
  cytotoxicity at 10 µM: 48%

## CC(C)=CCC1(CO)CCCN(S(=O)(=O)N2CCCC2)C1 (stereo unspecified)
  cytotoxicity at 10 µM: -3.38%

## O=C1NCCN1C1CCN(Cc2nc(-c3ccc(F)cc3)no2)CC1
  cytotoxicity at 10 µM: 44.1%

## COCC1CN(Cc2ccc(OC)cc2)Cc2nn(C)cc21 (stereo unspecified)
  cytotoxicity at 10 µM: 0.976%

## Cc1cccc(CNC(Cc2ccsc2)c2nc(C)c(C)s2)n1 (stereo unspecified)
  cytotoxicity at 10 µM: -0.52%

## Clc1cccc(C[C@@H]2NCCC[C@@H]2Nc2cccc(Cl)c2)c1
  cytotoxicity at 10 µM: 86%

## Cc1ccc(-c2ccc(C3CNCCO3)nc2)cc1 (stereo unspecified)
  cytotoxicity at 10 µM: -5.3%

## CC(C)NC(=O)N1CCc2onc(C(=O)NCCN(C)C)c2C1
  cytotoxicity at 10 µM: 0.0529%

## Fc1ccc2c(c1)C1(CCNCC1)CC2NC1CC1 (stereo unspecified)
  cytotoxicity at 10 µM: -117%

## Cc1ccc(N2CC[C@H]3O[C@@H](C(=O)N4CCCO4)CC[C@H]32)nn1
  cytotoxicity at 10 µM: 0.908%

## O=c1c2sccc2nc2n1CCN(Cc1ccccc1C(F)(F)F)CC2
  cytotoxicity at 10 µM: -9.31%

## O=C(NCCN1CCOCC1)c1ccnn1-c1ccc2ccccn12
  cytotoxicity at 10 µM: 10.9%

## COCCN1CCCCC12CC(=O)N(c1ccccc1OC)C2 (stereo unspecified)
  cytotoxicity at 10 µM: -92.6%

## FC1(F)CCN(Cc2cccnc2)CC12CCN(c1ccccc1)C2 (stereo unspecified)
  cytotoxicity at 10 µM: -84.5%

## Cc1ccccc1SC1CCN(C(=O)C2[C@H]3CNC[C@@H]23)CC1 (stereo partly specified)
  cytotoxicity at 10 µM: -10.1%
